Reference: ChEMBL document CHEMBL1142636 (2000)
Calls of active or inactive are those of the source.

Key:
Assay type in all cases: functional
U-251 = experiment: Growth inhibition of human U251 cells
How it was run: (§1)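 Tested at the NCI in its human disease-oriented in vitro screen of 60 tumour cell lines, following the Monks et al. methods. Activity is expressed as GI50, given as log molar values.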

COLO 205 = experiment: Growth inhibition of human COLO205 cells
ACHN = experiment: Growth inhibition of human ACHN cells
M19-MEL = experiment: Growth inhibition of human M19-MEL cells
NCI-H522 = experiment: Growth inhibition of human NCI-H522 cells
HT-29 = experiment: Growth inhibition of human HT29 cells
TK-10 = experiment: Growth inhibition of human TK10 cells; how it was run: as §1
HOP-92 = experiment: Growth inhibition of human HOP92 cells
MOLT-4 = experiment: Growth inhibition of human MOLT4 cells
UO-31 = experiment: Growth inhibition of human UO31 cells; how it was run: as §1
MDA-MB-435 = experiment: Growth inhibition of human MDA-MB-435 cells
MCF7 = experiment: Growth inhibition of human MCF7 cells
UACC-257 = experiment: Growth inhibition of human UACC257 cells; how it was run: as §1
IGROV-1 = experiment: Growth inhibition of human IGROV1 cells
DMS144 = experiment: Growth inhibition of human DMS144 cells
CCRF-CEM = experiment: Growth inhibition of human CCRF-CEM cells
Malme-3M = experiment: Growth inhibition of human MALME-3M cells
SK-MEL-2 = experiment: Growth inhibition of human SK-MEL-2 cells; how it was run: as §1
LOX IMVI = experiment: Growth inhibition of human LOX IMVI cells
786-0 = experiment: Growth inhibition of human 786-0 cells
PC-3 = experiment: Growth inhibition of human PC3 cells
SK-OV-3 = experiment: Growth inhibition of human SK-OV-3 cells; how it was run: as §1
SF-539 = experiment: Growth inhibition of human SF539 cells; how it was run: as §1
BT-549 = experiment: Growth inhibition of human BT549 cells
HCT-116 = experiment: Growth inhibition of human HCT116 cells
SNB-75 = experiment: Growth inhibition of human SNB75 cells; how it was run: as §1
M14 = experiment: Growth inhibition of human M14 cells
SR = experiment: Growth inhibition of human SR cells; how it was run: as §1
A549 = experiment: Growth inhibition of human A549 cells
CAKI-1 = experiment: Growth inhibition of human CAKI1 cells
T47D = experiment: Growth inhibition of human T47D cells; how it was run: as §1
LXFL 529 = experiment: Growth inhibition of human LXFL529 cells
Hs-578T = experiment: Growth inhibition of human HS578T cells
NCI-H460 = experiment: Growth inhibition of human NCI-H460 cells
DMS-273 = experiment: Growth inhibition of human DMS273 cells
HL-60(TB) = experiment: Growth inhibition of human HL60(TB) cells
KM-20L2 = experiment: Growth inhibition of human KM20L2 cells
OVACR3 = experiment: Growth inhibition of human […] cells
HCC 2998 = experiment: Growth inhibition of human HCC2998 cells
NCI-H226 = experiment: Growth inhibition of human NCI-H226 cells
NCI-H23 = experiment: Growth inhibition of human NCI-H23 cells
MDA-MB-231 = experiment: Growth inhibition of human MDA-MB-231 cells
HCT-15 = experiment: Growth inhibition of human HCT15 cells
HOP-18 = experiment: Growth inhibition of human HOP18 cells
SF-268 = experiment: Growth inhibition of human SF268 cells; how it was run: as §1
NCI/ADR-RES = experiment: Growth inhibition of human MCF7/ADR-RES cells
OVACR8 = experiment: Growth inhibition of human OVACR8 cells
SNB-19 = experiment: Growth inhibition of human SNB19 cells; how it was run: as §1
SK-MEL-5 = experiment: Growth inhibition of human SK-MEL-5 cells; how it was run: as §1
RXF 393 = experiment: Growth inhibition of human […] cells
EKVX = experiment: Growth inhibition of human EKVX cells
OVACR5 = experiment: Growth inhibition of human OVACR5 cells
K562 = experiment: Growth inhibition of human K562 cells
SK-MEL-28 = experiment: Growth inhibition of human SK-MEL-28 cells; how it was run: as §1
KM12 = experiment: Growth inhibition of human KM12 cells
A498 = experiment: Growth inhibition of human A498 cells
NCI-H322M = experiment: Growth inhibition of human NCI-H322M cells
XF498 = experiment: Growth inhibition of human XF498 cells; how it was run: as §1
HOP-62 = experiment: Growth inhibition of human HOP62 cells
SN12C = experiment: Growth inhibition of human SN12C cells; how it was run: as §1
DLD-1 = experiment: Growth inhibition of human DLD1 cells
RPMI8266 = experiment: Growth inhibition of human RPMI8266 cells
UACC-62 = experiment: Growth inhibition of human UACC62 cells; how it was run: as §1
OVACR4 = experiment: Growth inhibition of human OVACR4 cells
DU-145 = experiment: Growth inhibition of human DU145 cells
SW-620 = experiment: Growth inhibition of human SW620 cells; how it was run: as §1
SF-295 = experiment: Growth inhibition of human SF295 cells; how it was run: as §1
MDA-N = experiment: Growth inhibition of human MDA-N cells

Measured: Activity

COc1cc(Cn2c3ccccc3c3cc(C)c4c(c32)C=CC(C)(CCC=C(C)C)O4)cc2c1[nH]c1ccccc12 (stereo unspecified)
inactive: all assays above

COc1ccc2c([nH]c3c(O)c(-c4c(C)cc5c([nH]c6c(CC=C(C)C)c(OC)ccc65)c4O)c(C)cc32)c1CC=C(C)C
inactive: all assays above
